Laboratory results as given in PMC6188675 (Journal of medicinal chemistry, 2013).

Legend:
[1] = tested on: Flag-6x-histidine construct; assay: Quench counter-screen; conditions: compounds tested at 10 µM
Outline: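 Run as the integrase–LEDGF/p75 AlphaScreen, with one Flag-6xhistidine construct replacing both proteins. Compound incubations were 30 min then 60 min at 4 °C. Ni-chelate donor and anti-FLAG acceptor beads were added at 20 µg/mL each for 1 h at 30 °C, kept from light. Acceptor-bead emission gave percent inhibition.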

[2] = biological target: IN 3'-processing catalysis (Human immunodeficiency virus type 1 group M subtype B, UniProt P12497); assay: IN enzymatic assay, 3'-processing; format: biochemical, HIV-1
[3] = biological target: IN strand transfer catalysis (Human immunodeficiency virus type 1 group M subtype B, UniProt P12497); assay: IN enzymatic assay, strand transfer; format: biochemical, HIV-1
LNCaP cells = assay: MTT cytotoxicity assay in LNCaP cells; format: cell-based
HIV-1 = assay: Antiviral MTT/MT-4 assay; format: cell-based; conditions: MT-4 cells, 13 µM

| Structure (SMILES) | Quench % Inhib. [1] [%] | IC50 [2] [µM] | IC50 [3] [µM] | cytotoxicity in MTT LNCaP assay (in words) (LNCaP cells) | antiviral activity at maximum testable concentration (HIV-1) |
| --- | --- | --- | --- | --- | --- |
| CCC(=O)NC(c1ccc(OC)c(OC)c1)c1cc(Cl)c2cccnc2c1O (stereo not shown) [Q1–9] | <50 |  |  |  |  |
| CCC(=O)NC(c1ccco1)c1cc(Cl)c2cccnc2c1O (stereo not shown) [Q1–8] | <50 |  |  |  |  |
| Cc1cccc(NCc2ccc(O)c3ncccc23)n1 [Q2–4] | <50 | > 20 | > 20 |  |  |
| Oc1ccc(CN2CCN(c3ccccc3)CC2)c2cccnc12 [Q3–7] | <50 |  |  | notable cell-growth inhibition |  |
| COc1cccc(NCc2ccc(O)c3ncccc23)c1 [Q2–7] | <50 | > 20 | > 20 | notable cytotoxicity |  |
| Oc1ccc(Cl)c2cccnc12 [QA, 5-chloroquinolin-8-ol] | <50 | > 20 | > 20 |  |  |
| Oc1ccc(Cc2ccc(O)c3ncccc23)c2cccnc12 [Q2-2] | <50 |  |  | notable cytotoxicity |  |
| CCOCc1ccc(O)c2ncccc12 [QC, 5-(ethoxymethyl)quinolin-8-ol] | <50 | > 20 | > 20 |  |  |
| CCCC(=O)NC(c1ccccc1)c1ccc2cccnc2c1O (stereo not shown) [Q1-1] | <50 | > 20 | > 20 | notable cytotoxicity |  |
| O=C(CC(Sc1cccc2cccnc12)c1ccc(F)cc1)c1cccs1 (stereo not shown) [Q5-2] | <50 | > 20 | > 20 |  |  |
| Oc1ccc(CNc2ccccc2Cl)c2cccnc12 [Q2–14] | <50 |  |  |  |  |
| CCC(=O)NC(c1ccc(OC)cc1)c1cc([N+](=O)[O-])c2cccnc2c1O (stereo not shown) [Q1–4] | <50 | > 20 | > 20 |  |  |
| CCOc1ccc(NCc2ccc(O)c3ncccc23)cc1 [Q2–12] | <50 |  |  |  |  |
| Oc1ccc(CNc2ccccc2F)c2cccnc12 [Q2–10] | <50 | > 20 | > 20 |  |  |
| Oc1ccc(CNc2cccc(C(F)(F)F)c2)c2cccnc12 [Q2–5] | <50 | > 20 | > 20 |  |  |
| CCC(=O)NC(c1ccccc1OC)c1ccc2cccnc2c1O (stereo not shown) [Q1–2] | <50 | > 20 | > 20 | notable cytotoxicity |  |
| Cc1ccc(S(=O)(=O)NC(=O)Oc2cccc3cccnc23)cc1 [Q4-1] | <50 | > 20 | > 20 | low cytotoxicity |  |
| COc1ccc(C(NC(C)=O)c2cc([N+](=O)[O-])c3cccnc3c2O)cc1OC (stereo not shown) [Q1–7] | <50 |  |  |  |  |
| Oc1ccccc1C(Nc1nccs1)c1ccc2cccnc2c1O (stereo not shown) [Q1–12] | <50 |  |  |  |  |

| Structure (SMILES) | Quench % Inhib. [1] [%] | IC50 [2] [µM] | IC50 [3] [µM] | cytotoxicity in MTT LNCaP assay (in words) (LNCaP cells) | antiviral activity at maximum testable concentration (HIV-1) |
| --- | --- | --- | --- | --- | --- |
| CC(=O)NC(c1ccccc1)c1cc(Cl)c2cccnc2c1O (stereo not shown) [Q1–5] | <50 | > 20 | > 20 |  |  |
| COc1cccc(C(NC(C)=O)c2ccc3cccnc3c2O)c1 (stereo not shown) [Q1–3] | <50 | > 20 | > 20 |  |  |
| Cc1ccc(NCc2ccc(O)c3ncccc23)cc1C [Q2–13, 5-(((3,4-dimethylphenyl)amino)methyl)quinolin-8-ol] | <50 |  |  |  |  |
| CN1CCN(Cc2ccc(O)c3ncccc23)CC1 [Q3-2] | <50 |  |  | negligible inhibition of cell growth |  |
| Oc1ccc(CN2CCN(Cc3ccccc3)CC2)c2cccnc12 [Q3–9] | <50 | > 20 | > 20 |  |  |
| CCCC(=O)NC(c1ccc(OC)cc1)c1ccc2cccnc2c1O (stereo not shown) [Q1–11] | <50 |  |  |  |  |
| CCOC(=O)C1CCN(Cc2ccc(O)c3ncccc23)CC1 [Q3–8] | <50 | > 20 | > 20 |  |  |
| Cc1ccccc1NCc1ccc(O)c2ncccc12 [Q2-1] | <50 |  |  |  |  |
| Oc1c(Cl)cc(Cl)c2cccnc12 [QB, 5,7-dichloroquinolin-8-ol] | <50 | > 20 | > 20 |  |  |
| CCC(=O)NC(c1cccs1)c1cc([N+](=O)[O-])c2cccnc2c1O (stereo not shown) [Q1–6] | <50 | > 20 | > 20 |  |  |
| O=C(CC(Sc1cccc2cccnc12)c1ccc(OC(F)F)cc1)c1ccco1 (stereo not shown) [Q5-1] | <50 | > 20 | > 20 |  |  |
| Cc1cccnc1NCc1ccc(O)c2ncccc12 [Q2–9] | <50 | > 20 | > 20 |  |  |
| Cc1cccc(NCc2ccc(O)c3ncccc23)c1 [Q2–11] | <50 | > 20 | > 20 |  |  |
| Oc1ccc(CNc2ccc(C(F)(F)F)cc2)c2cccnc12 [Q2–3] | <50 | > 20 | > 20 |  |  |
| Cc1ccc(NCc2ccc(O)c3ncccc23)cc1 [Q2–8, 5-((p-tolylamino)methyl)quinolin-8-ol] | <50 |  |  |  |  |
| Cc1cccc(NCc2ccc(O)c3ncccc23)c1C [Q2–6] | <50 | > 20 | > 20 |  | no antiviral activity could be detected |
| CCOC(=O)C1CCCN(Cc2ccc(O)c3ncccc23)C1 (stereo not shown) [Q3–6] | <50 |  |  |  |  |
| CC(=O)NC(c1ccc(N(C)C)cc1)c1cc(Cl)c2cccnc2c1O (stereo not shown) [Q1–10] | <50 |  |  |  |  |
| Oc1ccc(CN2CCCCC2)c2cccnc12 [Q3-1] | <50 |  |  | negligible inhibition of cell growth |  |
